Sampled rows, rich in hits. Any-hit rate of the full collection: about 2%.
HSP90 inh = HSP90 inhibitors, primary screen, cell lysate, luminescence; Heat shock protein HSP 90 (rabbit reticulocyte lysate; luciferase refolding); Rabbit reticulocyte lysate, luciferase refolding luminescence, 3 h; inhibition, % at 5.6 µM; 290,000 tested, 0.91% active; AID 1789, 2009;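 active = inhibition above the screen-wide mean plus 3 SD, computed separately per campaign, cut at about 16% in these data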;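 also: 0% = DMSO wells and 100% = 60 µM geldanamycin wells; inhibitors lower the luminescence because luciferase stays unfolded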
C8 TRAIL sens = viability loss with TRAIL in NB7+C8 cells, primary screen, TRAIL sensitizer project, cell-based, ATPlite luminescence | inhibition (viability loss, TRAIL sensitization), % at 10 µM | 360,000 tested, 1% active | AID 624354, 2012;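 active = compounds causing at least 50% loss of cell viability in the single-dose screen, relative to plate controls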
FLuc act counter = FLuc activators, initial screening, artefact control for FLuc-dependent activation tests, biochemical, ATPlite luminescence; AID 1027, 2008; ATPlite luciferase biochemical, 10 min; 0 = ATP-free wells, 1 = DMSO control; Luciferin 4-monooxygenase (Photinus pyralis), P08659; activation factor at 10 µM; 200,000 tested, under 10 active;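 active = luciferase activation factor, scaled between plate controls, of at least 2 with compound at 10 µM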
Target sequence (P08659 whole entry, looked up): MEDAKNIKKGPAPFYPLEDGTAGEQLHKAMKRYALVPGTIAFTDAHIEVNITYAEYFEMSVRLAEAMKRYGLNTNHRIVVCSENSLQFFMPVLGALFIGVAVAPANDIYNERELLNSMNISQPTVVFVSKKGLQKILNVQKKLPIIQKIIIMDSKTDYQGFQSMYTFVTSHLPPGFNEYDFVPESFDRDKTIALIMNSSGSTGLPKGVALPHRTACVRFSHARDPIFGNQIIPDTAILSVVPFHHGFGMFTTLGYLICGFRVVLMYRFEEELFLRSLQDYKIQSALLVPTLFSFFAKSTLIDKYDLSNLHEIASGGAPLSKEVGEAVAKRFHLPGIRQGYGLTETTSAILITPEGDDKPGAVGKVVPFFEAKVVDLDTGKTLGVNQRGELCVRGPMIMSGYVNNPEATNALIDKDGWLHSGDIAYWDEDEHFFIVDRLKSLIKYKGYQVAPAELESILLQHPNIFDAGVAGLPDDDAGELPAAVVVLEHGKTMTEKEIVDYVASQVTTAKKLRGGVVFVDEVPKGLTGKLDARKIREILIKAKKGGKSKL
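Assay system: Luciferase/luciferin detection reagent, cell-free biochemical luciferase assay / Also added: ATP substrate / Schedule: 10 min at ambient temperature / Measured by: luminescence measurement of luciferase light output / Benchmarks: low control with PBS replacing ATP, high control enzyme plus ATP without compound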
PPC-1+TRAIL kill = compounds killing PPC-1 cancer cells with TRAIL present, primary screen, TRAIL potentiator project, ATPLite luminescence, uHTS | PPC-1 cells + TRAIL, ATPLite viability luminescence | 220,000 tested, 0.41% active | cell killing (% activity), % at 4 µM or 5 µM;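 active = cell killing above 50% in the first pass at 4 µM, then a duplicate retest at 5 µM averaging 50% or more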;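 also: plate controls were cells with TRAIL plus DMSO for no effect and medium-only wells lacking cells for full effect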
FLuc inhib CS = firefly luciferase enzyme inhibitors, primary screen, artefact control for luciferase-based inhibitor screens, biochemical, luminescence, ATPLite; 200,000 tested, 1.5% active; Luciferin 4-monooxygenase (Photinus pyralis), P08659; inhibition, % at 10 µM; 10 min;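 active = inhibition above about 50% when tested at 10 µM, limit read from the data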
* hit, by the source's call; x = not tested or not shown; ! = not confirmed by another sample.

SMILES	HSP90 inh	C8 TRAIL sens	FLuc act counter	PPC-1+TRAIL kill	FLuc inhib CS
C=CCN=c1scc(-c2ccccc2)n1/N=C/c1ccccn1	4	53*!	0.6	30	45
CC1CCN(C2=NC(=O)/C(=C/c3cccc(O)c3)S2)CC1	-4	-4	x	x	x
COC(=O)C1=C(C)N(Cc2ccccc2)C(=NCCc2c[nH]c3ccccc23)N[C@H]1c1cccc(C(F)(F)F)c1	x	52*	x	x	x
Cc1cc(C)nc(Nc2n[nH]c(-c3ccccc3Cl)n2)n1	3	16	0.4	26	58*
CC(=O)Nc1cccc(C(=O)NNC(=O)c2n[nH]c(=O)c3ccccc23)c1	x	-8	x	x	x
COc1cccc2cc(C(=O)Nc3cccc(C)n3)c(=O)oc12	x	10	0.5	5	54*
COC(=O)c1cc(CNC(=O)CCCSc2ccccc2)ccc1OC	1	-8	x	x	x
CC(=O)Oc1cccc(N2C(=O)c3ccc(C(=O)O)cc3C2=O)c1	5	-10	1	13	-5
COc1ccc(C2CC2/C(C)=N/OC(=O)c2ccc(F)cc2)cc1 (stereo not drawn)	-5	5	1	-1	2
CC[C@H](C)[C@H]1O[C@]2(CC[C@@H]1C)C[C@@H]1C[C@@H](CC=C(C)[C@@H](O[C@H]3C[C@H](OC)[C@@H](O[C@H]4C[C@H](OC)[C@@H](O)[C@H](C)O4)[C@H](C)O3)[C@@H](C)C=CC=C3CO[C@@H]4[C@H](O)C(C)=C[C@@H](C(=O)O1)[C@]34O)O2	x	71*	x	x	x
COc1cc(OC)c(C(=O)Nc2cccnc2)cc1OC	-4	-7	x	x	x
O=C(N/N=C/c1ccccn1)c1ccc(Br)cc1	1	49	0.2	20	82*
COc1cc(SC#N)ccc1N=Cc1c(C)[nH]n(-c2ccc(C)c(C)c2)c1=O	14	80*	0.8	14	21
O=c1oc2c(O)cccc2cc1-c1nc2ccccc2[nH]1	11	69*	x	x	x
c1ccc(-c2nc3ccccc3o2)nc1	-2	5	0.7	3	31
C/C(=N\NC(=O)c1nnn(-c2nonc2N)c1CSc1ccc(C)cc1)c1cccs1	x	2	x	x	x
Cc1cc(/C=C2/C(=N)N3C(=NC2=O)SN=C3S(C)(=O)=O)c(C)n1-c1ccc(F)cc1	-5	38	0.3	9	70*
Cc1ccc(/C=C2\Sc3ccccc3C2=O)s1	-2	8	0.1	11	87*
Fc1cccc(Cl)c1/C=C/c1cnc2ccccc2n1	17*	3	x	x	x
O=C(Nc1ccc2c(c1)OCO2)c1cnn2c(C(F)(F)F)cc(-c3ccco3)nc12	-1	-4	1	14	-2
CC(=O)c1c(C)[nH]c(C(=O)CSc2nnc(-c3ccco3)o2)c1C	5	15	1	11	-4
O=C(NCc1ccco1)c1cc(-c2ccc3c(c2)OCO3)on1	-4	31	0.8	33	15
N#CN1C2CCC1CC(O)(c1ccccc1)C2 (stereo not drawn)	x	9	x	x	x
Fc1cccc(/C=N/Nc2ccc3ccccc3n2)c1	0	38	0.3	-3	71*
CCc1ccc(Nc2nnc(SCC(=O)Nc3ccc(C(=O)O)cc3)s2)cc1	-1	59*	x	42	x
SMILES	HSP90 inh	C8 TRAIL sens	FLuc act counter	PPC-1+TRAIL kill	FLuc inhib CS
O=[N+]([O-])c1ccc2nc(-c3ccc(OC(F)F)cc3)cn2c1	17*	27	0.8	-22	24
CCN1CCN(c2ccc(S(=O)(=O)N3CCOCC3)cc2NC(=O)/C=C/c2ccc([N+](=O)[O-])cc2)CC1	x	53*	x	x	x
COc1ccccc1NC(=O)Cn1c(CCC(=O)O)ccc1-c1ccc(C)cc1	-2	13	1	-1	1
Cc1cn([C@H]2C[C@H](O)[C@@H](/C=C/C(=O)NCCc3ccc4c(c3)OCO4)O2)c(=O)[nH]c1=O	x	8	x	x	x
Cc1ccc(NC(=O)c2ccc3ccccc3n2)nc1	-1	28	0.3	40	73*
O=C(O)C1CCN(C(=O)COc2ccc3c4c(c(=O)oc3c2)CCCC4)CC1	3	-9	x	x	x
CC(=O)[C@@]1(O)Cc2c(O)c3c(c(O)c2[C@H](O[C@H]2C[C@H](N)[C@H](O)[C@H](C)O2)C1)C(=O)c1ccccc1C3=O	x	82*	x	x	x
COc1ccc(/C=N/NC(=O)c2ccccc2NC(=O)c2ccco2)c(OC)c1	7	0	x	-8	x
COc1ccc(NC(=O)C(CC(=O)O)Cc2ccc(C)cc2)cc1 (stereo not drawn)	4	-8	1.1	12	-5
C[C@@]12C(=O)OC(=O)[C@]1(C)C1CCC2O1	x	65*	x	x	x
COc1ccc2nc(NC(=S)NC(=O)c3ccco3)sc2c1	12	72*	0.2	8	76*
C/C(=N\NC(=O)c1nnn(-c2nonc2N)c1CN1CCC(C)CC1)c1ccc(Br)cc1	x	-2	x	x	x
O=C(NCCN1CCC(n2c(=O)[nH]c3ccccc32)CC1)c1ccc(F)c(F)c1	x	13	x	x	x
C[C@@H](NC(=O)c1nc[nH]c1C(=O)NCC(=O)OCc1ccccc1)c1ccccc1	-2	-10	x	x	x
O=C(OC(C(=O)NC1CCCCC1)c1ccc(C(F)(F)F)cc1)c1ccco1 (stereo not drawn)	x	3	x	x	x
Cc1cccc(NC(=O)c2cc3ccccc3o2)c1	6	44	0.3	36	66*
O=C1C=C(c2ccccc2)C(=O)N1Nc1ccccc1	3	-16	1	3	-3
CCOC(=O)C1CCN(C(=O)c2sc3nc(-c4ccccc4)cn3c2C)CC1	0	0	1	-4	-3
Cc1ccc(C(=O)NCCc2csc(C)n2)cc1	-1	39	0.4	39	58*
CC1=NN(c2ccccc2)C(=O)/C1=C\c1cc(C)n(-c2cccnc2)c1C	2	-9	x	1	x
Clc1ccc2nc3c4ccccc4cnn3c2c1	-1	40	0.4	32	63*
COc1cccc(-c2nnc(-c3ccco3)o2)c1	7	20	0.5	18	54*
Cc1ccc(C2/C(=C(/O)c3cnn(-c4ccccc4)c3C)C(=O)C(=O)N2CCCN2CCOCC2)o1 (stereo not drawn)	-2	x	x	10	x
O=C(/C=C/c1ccc([N+](=O)[O-])cc1)Nc1cccnc1	3	32	0.3	29	65*
CC[C@@]1(c2ccccc2)C(=O)N(C(=O)OC)N1C(=O)OC	-5	1	x	x	x
O=Nc1ccc(NOC(=O)c2ccccc2)cc1	0	9	0.1	24	90*
O=C(/C=C/c1ccc(Cl)cc1Cl)c1nc2ccccc2[nH]1	1	37	0.3	27	66*
COc1ccc(/C=N/Nc2nc3ccccc3c(=O)n2-c2ccccc2)cc1OC	3	53*	0.3	27	69*
Cc1cc(N/C=C/C(=O)c2cccs2)ccc1F	3	45	0.2	9	80*

Compound activity as filed in PubChem.
